Data: PubChem BioAssay
Results filed as inconclusive are left out.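 Rule for the calls, unless noted: active = inhibition over a set limit, the all-compound mean plus 3 SD, in both replicate runs; inconclusive = over that limit in just one replicate run; inactive = at or under that limit in both runs.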

What was measured:
[1] = OD615 S. cerevisiae growth inhibition, permissive medium, pilot counter-assay, permissive growth control for S. cerevisiae lifespan shortening project (AID 705;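 active = growth inhibition above 25% in both replicates, a cutoff set 3 SD above the mean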); conditions: OD615, 24 h, at 10 µM, hits give high values
Method in brief: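 assay system = Saccharomyces cerevisiae strain carrying genetically modified DeaD replicative-lifespan system | medium = SC raffinose/galactose permissive medium | dosing = 10 µM single dose, 0.25% DMSO | schedule = 24 h compound exposure at 30 °C after 4 h pre-growth | measured by = OD at 615 nm | read-out basis = growth inhibition from lowered OD615 after 24 h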

[2] = Restrictive medium S. cerevisiae growth inhibition, OD615, pilot screen of yeast lifespan reduction project, restrictive growth control (AID 706;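 active = growth inhibition above a set limit, 3 SD over mean compound inhibition, in both replicates, cut at about 43% in these data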;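 note: modified DeaD lifespan yeast strain shifted to restrictive glucose medium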); conditions: OD615, 48 h, at 10 µM, hits give high values
Method in brief: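 Buffer or medium: CSMM-D glucose medium. Material: genetically modified Saccharomyces cerevisiae, DeaD replicative lifespan assay strain. Times: 48 h compound exposure at 30 °C. Measured by: optical density at 615 nm.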

[3] = viability gain of MRP-1-high H69AR cells under doxorubicin, pilot screen, MRP-1 activator project, CellTiter-Glo, duplicate (AID 807;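 active = viability increase at or above a cutoff of the median across tested compounds plus 3 SD, cut at about 8.5% in these data, passing the limit was not always enough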;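 note: compound pretreatment 18-22 h then 72 h combined with doxorubicin; 0% = doxorubicin alone and 100% = vehicle without doxorubicin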); conditions: H69AR viability with doxorubicin, CellTiter-Glo luminescence; at 10 µM; hits give high values
[4] = growth suppression of beta-catenin knockout HCT116, pilot screen, human colon tumor cells (AID 823;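 active = cell viability at or below a set limit in both duplicate runs, the limit being the all-compound median minus 4 SD, cut at about 23% in these data, passing the limit was not always enough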;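 note: 0% = wells killed by 20 µM Hyamine and 100% = untreated DMSO cell wells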); conditions: CellTiter-Glo, 60 h, at 10 µM, hits give low values
[5] = growth suppression of PTEN-deleted HCT116, pilot screen, cell-based, HCT116 clonal line, CellTiter-Glo (AID 824;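 active = viability at or below 27.92% in each of two runs, the all-compound median minus 4 SD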;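 note: 0% = 20 µM Hyamine control and 100% = vehicle cell control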); conditions: 60 h, at 10 µM, hits give low values
[6] = inhibitors of the yeast RAM network, pilot screen, dse1pr::URA3 reporter, 5-FOA selection (AID 869);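 note: 0% = DMSO wells with no growth and 100% = 10 µM 1-NA-PP1 with full growth; RAM network block rescues cells from 5-FOA so hits raise OD615 growth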; conditions: S. cerevisiae dse1pr::URA3 5-FOA growth, OD615, 2 d; at 10 µM; hits give high values; strain carries analog-sensitive mutant Cbk1 kinase
[7] = RAM signaling pathway blockade in yeast – S. cerevisiae, Pdr1DBD-CYC8 efflux-inhibited sensitized strain, primary screen (AID 1298;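 active = RAM network inhibition above 8.4% in each of two replicates, 3 SD over the compound average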;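 note: 0% = DMSO untreated cells without growth and 100% = 10 µM 1-NA-PP1 full growth; higher means more yeast growth rescued from 5-FOA killing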); conditions: S. cerevisiae cbk1-as DSE1-URA3 strain, 5-FOA growth OD615, 2 d; at 50 µM; hits give high values

Cn1c(=O)c2c(nc(Sc3ncccn3)n2Cc2ccc(Cl)cc2)n(C)c1=O
inactive: growth inhibition [1] -0.82% | growth inhibition [2] 1.5% | viability increase [3] -2.38% | viability [4] 82.4% | viability [5] 71.1% | inhibition [6] 1.8% | RAM network inhibition [7] 0.26%

Cc1ccc(-c2nnc3n2N=C(c2ccc(Br)cc2)CS3)cc1
inactive: growth inhibition [1] 1.27% | growth inhibition [2] 15.8% | viability increase [3] -2.58% | viability [4] 102% | viability [5] 90.5% | inhibition [6] 2.41% | RAM network inhibition [7] 4.62%

Clc1ccc(CSc2nnc(-c3ccccn3)n2Cc2ccco2)c(Cl)c1
inactive: growth inhibition [1] -2.3% | growth inhibition [2] 11.9% | viability increase [3] -3.47% | viability [4] 70.2% | viability [5] 64.1% | inhibition [6] 1.68% | RAM network inhibition [7] 7.51%

CCOc1ccc(CC(=O)Nc2c(C(N)=O)oc3ccc(Br)cc23)cc1OCC
inactive: growth inhibition [1] -12% | growth inhibition [2] -15.8% | viability increase [3] -5.14% | viability [4] 61% | viability [5] 45% | inhibition [6] 2.49% | RAM network inhibition [7] 0.56%

CC(=O)c1sc(N2C(=O)c3oc4ccccc4c(=O)c3C2c2ccc(C)o2)nc1C (configuration not stated)
inactive: growth inhibition [1] 3.87% | growth inhibition [2] 6.34% | viability increase [3] -3.31% | viability [4] 96.1% | viability [5] 94.3% | inhibition [6] 1.98% | RAM network inhibition [7] -0.52%

O=C(Nc1nc(-c2cc3ccccc3oc2=O)cs1)c1ccco1
inactive: growth inhibition [1] -17.5% | growth inhibition [2] -10.9% | viability increase [3] -1.98% | viability [4] 102% | viability [5] 100% | inhibition [6] 1.57% | RAM network inhibition [7] 3.32%
